Results on 13 compounds are retold here after ChEMBL document CHEMBL4339223, “Polycyclic Maleimide-based Scaffold as New Privileged Structure for Navigating the Cannabinoid System Opportunities” (ACS Med Chem Lett, 2019).

The target of data set [1] is T1, Cannabinoid receptor 1 (Homo sapiens, UniProt P21554). Kind of data set: Displacement of [3H]-CP55940 from human recombinant cannabinoid CB1 receptor expressed in HEK293 cell membranes incubated for 90 mins. The procedure, abridged:
(§1)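 Competition binding against [3H]-CP55940 on human recombinant CB1 or CB2 receptor, with increasing concentrations of test compound. IC50 was obtained by nonlinear regression of the inhibition of radioligand binding. Ki was calculated with the Cheng–Prusoff equation, and only where IC50 was below 10 μM.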
On the technique in general: Displacement assays read how much labelled ligand stays bound in the presence of the test substance.

Data set [2] addresses T1, Cannabinoid receptor 1. Nature of the data set: Displacement of [3H]-CP55940 from human recombinant cannabinoid CB1 receptor expressed in HEK293 cell membranes incubated for 90 mins by Cheng-Prusoff equation analysis. An outline of the steps:
as §1

The target in data set [3] is T2, Cannabinoid receptor 2 (Homo sapiens, UniProt P34972). Nature of the data set: Displacement of [3H]-CP55940 from human recombinant cannabinoid CB2 receptor expressed in HEK293 cell membranes incubated for 90 mins. The procedure, abridged:
as §1

The target in data set [4] is T2, Cannabinoid receptor 2. Kind of data set: Displacement of [3H]-CP55940 from human recombinant cannabinoid CB2 receptor expressed in HEK293 cell membranes incubated for 90 mins by Cheng-Prusoff equation analysis. An outline of the steps: as §1
The target of data set [5] is T2, Cannabinoid receptor 2. Nature of the data set: Noncompetitive antagonist activity at human recombinant cannabinoid CB2 receptor expressed in CHOK1 cells assessed as inhibition of NKH-477-induced cAMP accumulation pre-incubated for 15 mins before NKH-477 stimulation for 30 mins by chemiluminescent detection based cAMP Hunter assay. The format is functional, cell-based. Background: Cyclic AMP is a second messenger, typically raised through Gs and lowered through Gi signalling.

Data set [6] concerns the target T2, Cannabinoid receptor 2. Kind of data set: Noncompetitive antagonist activity at human recombinant cannabinoid CB2 receptor expressed in CHOK1 cells assessed as inhibition of NKH-477-induced cAMP accumulation by measuring parallel shifts of NKH-477 concentration-response curves pre-incubated for 15 mins before NKH-477 stimulation for 30 mins by chemiluminescent detection based cAMP Hunter assay based Schild plot analysis. The format is functional, cell-based. The procedure, abridged:
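Functional cAMP assay under NKH-477 (water-soluble forskolin analog) stimulation. JWH-133 concentration–response curves were run alone and with several concentrations of the antagonist. The concentration ratio was taken as EC50 of JWH-133 with antagonist divided by the concentration giving the same response without it. log(CR–1) was plotted against log antagonist concentration, and the Schild slope came from linear regression.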

Data set [7] in a line: Inhibition of calcium channel in human SH-SY5Y cells assessed as blockade of 70 mM potassium-evoked depolarization-induced Ca2+ entry. The format is cell-based.
The target of data set [8] is Glycogen synthase kinase-3 beta (Homo sapiens, UniProt P49841). Nature of the data set: inhibition of GSK3beta (unknown origin) by LANCE Ultra TR-FRET assay. A general note: Time-resolved FRET reads energy transfer from a long-lived donor to a nearby acceptor.
Glycogen synthase kinase-3 beta, sequence (P49841 whole entry): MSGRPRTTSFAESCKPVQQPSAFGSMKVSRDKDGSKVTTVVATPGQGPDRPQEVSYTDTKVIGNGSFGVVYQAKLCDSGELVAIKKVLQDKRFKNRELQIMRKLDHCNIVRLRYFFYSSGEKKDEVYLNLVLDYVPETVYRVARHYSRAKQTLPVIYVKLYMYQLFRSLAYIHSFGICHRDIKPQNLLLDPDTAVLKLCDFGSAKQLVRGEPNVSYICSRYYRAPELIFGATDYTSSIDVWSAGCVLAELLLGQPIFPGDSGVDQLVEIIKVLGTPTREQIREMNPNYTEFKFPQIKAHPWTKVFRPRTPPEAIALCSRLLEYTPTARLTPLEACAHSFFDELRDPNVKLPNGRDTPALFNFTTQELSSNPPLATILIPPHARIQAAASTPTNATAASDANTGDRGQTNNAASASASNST
Data set [9] deals with T2, Cannabinoid receptor 2. Kind of data set: Activity at human recombinant cannabinoid CB2 receptor expressed in CHOK1 cells assessed as induction of cAMP content back to basal condition up to 25 uM pre-incubated for 15 mins before NKH-477 stimulation for 30 mins by chemiluminescent detection based cAMP Hunter assay. The format is functional, cell-based.

The source made the active and inactive calls. No cut-off for these calls is given here.

T1 sequence (P21554 whole entry): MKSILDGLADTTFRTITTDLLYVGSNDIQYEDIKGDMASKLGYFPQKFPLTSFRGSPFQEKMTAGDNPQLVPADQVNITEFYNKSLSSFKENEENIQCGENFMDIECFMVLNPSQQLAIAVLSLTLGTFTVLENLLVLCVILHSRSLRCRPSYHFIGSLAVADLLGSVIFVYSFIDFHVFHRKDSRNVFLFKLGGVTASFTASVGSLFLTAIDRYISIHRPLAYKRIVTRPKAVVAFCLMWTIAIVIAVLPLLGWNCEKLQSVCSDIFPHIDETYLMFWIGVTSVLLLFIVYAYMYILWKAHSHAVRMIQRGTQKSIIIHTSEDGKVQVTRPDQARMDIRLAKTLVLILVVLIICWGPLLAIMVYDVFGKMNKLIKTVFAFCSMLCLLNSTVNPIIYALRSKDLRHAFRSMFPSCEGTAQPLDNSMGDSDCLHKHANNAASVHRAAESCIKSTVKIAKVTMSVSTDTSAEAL
T2 sequence (P34972 whole entry): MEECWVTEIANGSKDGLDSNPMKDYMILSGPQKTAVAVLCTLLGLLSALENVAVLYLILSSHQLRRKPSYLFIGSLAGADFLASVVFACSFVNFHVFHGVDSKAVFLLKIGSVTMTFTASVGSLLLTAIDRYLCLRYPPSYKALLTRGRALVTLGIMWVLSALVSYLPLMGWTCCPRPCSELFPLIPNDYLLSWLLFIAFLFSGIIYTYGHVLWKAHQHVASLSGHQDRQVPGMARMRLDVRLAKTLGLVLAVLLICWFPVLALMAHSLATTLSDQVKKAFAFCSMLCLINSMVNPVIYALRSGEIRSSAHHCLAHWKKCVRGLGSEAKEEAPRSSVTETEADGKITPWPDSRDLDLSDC

A word on the IC50: it is the midpoint of a concentration-inhibition curve. The Ki is the equilibrium dissociation constant of an inhibitor or competing ligand from its target. As to `CCCCCCCN1C(=O)C2C3c4ccccc4C(c4cc(Cl)ccc43)C2C1=O` (configuration not stated), the IC50 on Cannabinoid receptor 1 [1] was above 10 µM; on Cannabinoid receptor 2 [3], 6.85 µM. Moreover, the Ki is above 10 µM on Cannabinoid receptor 1 [2] and 1.74 µM at Cannabinoid receptor 2 [4].

For `O=C1NC(=O)C2C3c4ccccc4C(c4ccccc43)C12` (configuration not stated), the IC50 on Cannabinoid receptor 1 [1] and at Cannabinoid receptor 2 [3] was above 10 µM throughout. In addition, the Ki on Cannabinoid receptor 1 [2] and on Cannabinoid receptor 2 [4] was above 10 µM each time.

In the case of `CCCCCCCNCC12c3ccccc3C(c3ccccc31)C1C(=O)N(CCCCCCC)C(=O)C12` (configuration not stated), the IC50 on Cannabinoid receptor 1 [1] and on Cannabinoid receptor 2 [3] was above 10 µM each time. Moreover, the Ki at Cannabinoid receptor 1 [2] and at Cannabinoid receptor 2 [4] was above 10 µM each time.

As to `CCCCCCCOCC12c3ccccc3C(c3ccccc31)C1C(=O)N(CCCCCCC)C(=O)C12` (configuration not stated), the IC50 on Cannabinoid receptor 1 [1] and at Cannabinoid receptor 2 [3] was above 10 µM in each case. For the same compound, the Ki on Cannabinoid receptor 1 [2] and at Cannabinoid receptor 2 [4] was above 10 µM throughout.

Take `CCCCCCCN1C(=O)C2C3c4ccccc4C(c4ccccc43)C2C1=O` (configuration not stated): the IC50 stood at 9.35 µM on Cannabinoid receptor 1 [1] and 7.94 µM at Cannabinoid receptor 2 [3]. The Ki turned out to be 3.77 µM at Cannabinoid receptor 1 [2] and 2.01 µM on Cannabinoid receptor 2 [4].

For the compound `CCCCCCCN1C(=O)C2C3c4ccccc4C(C)(c4ccccc43)C2C1=O` (configuration not stated), the figures for the IC50 on Cannabinoid receptor 1 [1] and at Cannabinoid receptor 2 [3] were above 10 µM and 3.86 µM, respectively. The Ki at Cannabinoid receptor 1 [2] was above 10 µM; at Cannabinoid receptor 2 [4], 0.98 µM.

As for `CCCCCCN1C(=O)C2C3c4ccccc4C(C)(c4ccccc43)C2C1=O` (configuration not stated), the results for the IC50 at Cannabinoid receptor 1 [1] and on Cannabinoid receptor 2 [3] were above 10 µM and 3.93 µM, respectively. Besides, the Ki on Cannabinoid receptor 1 [2] was above 10 µM; at Cannabinoid receptor 2 [4], 1.01 µM.

Turning to `CCCCCCCN1C(=O)C2C3c4ccccc4C(Cl)(c4ccccc43)C2C1=O` (configuration not stated), the IC50 on Cannabinoid receptor 1 [1] is above 10 µM; at Cannabinoid receptor 2 [3] it was 9.88 µM. Further, the Ki at Cannabinoid receptor 1 [2] was above 10 µM; on Cannabinoid receptor 2 [4], 2.51 µM.

`CCCCCCCNCC12c3ccccc3C(c3ccccc31)C1C(=O)NC(=O)C12` (configuration not stated): the IC50 at Cannabinoid receptor 1 [1] was above 10 µM; at Cannabinoid receptor 2 [3], 3.93 µM. In addition, the results for the Ki on Cannabinoid receptor 1 [2] and at Cannabinoid receptor 2 [4] were above 10 µM and 1.01 µM, respectively.

Regarding `CCCCCCCCN1C(=O)C2C3c4ccccc4C(c4ccccc43)C2C1=O` (configuration not stated), the IC50 is above 10 µM at Cannabinoid receptor 1 [1] and 8.74 µM at Cannabinoid receptor 2 [3]. The Ki on Cannabinoid receptor 1 [2] was above 10 µM; at Cannabinoid receptor 2 [4], 2.22 µM.

As to `CCCCCCCOCC12c3ccccc3C(c3ccccc31)C1C(=O)NC(=O)C12` (configuration not stated), the IC50 on Cannabinoid receptor 1 [1] is above 10 µM; at Cannabinoid receptor 2 [3], 0.9 µM. For the same compound, the Ki at Cannabinoid receptor 1 [2] was above 10 µM; at Cannabinoid receptor 2 [4] it was 0.23 µM. Also, the result at Cannabinoid receptor 2 [5] and at Cannabinoid receptor 2 [6] was Active. Moreover, the “inhibition (INH)” value in data set [7] and in data set [8] was “Not Active” throughout.

Turning to `CCCCCCCN1C(=O)C2C3c4ccccc4C(Br)(c4ccccc43)C2C1=O` (configuration not stated), the IC50 on Cannabinoid receptor 1 [1] and on Cannabinoid receptor 2 [3] was above 10 µM in each case. Moreover, the Ki on Cannabinoid receptor 1 [2] and on Cannabinoid receptor 2 [4] was above 10 µM throughout.

For `CCCCCCN1C(=O)C2C3c4ccccc4C(c4ccccc43)C2C1=O` (configuration not stated), the half-maximal inhibitory concentration (IC50) at Cannabinoid receptor 1 [1] is above 10 µM; at Cannabinoid receptor 2 [3], 8.14 µM. In addition, the Ki at Cannabinoid receptor 1 [2] was above 10 µM; on Cannabinoid receptor 2 [4] it was 2.06 µM. Besides, the outcome at Cannabinoid receptor 2 [9] was inactive.
